The source made the active and inactive calls. No cut-off for these calls is given here.
Legend:
[1] = Antioxidant activity assessed as hydroxyl radical scavenging activity incubated for 1 hr by spectrophotometric analysis; type: functional
How it was run: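 Phenanthroline (0.75 mM in ethanol), 0.2 M phosphate buffer pH 7.4, sample in DMSO and 0.75 mM FeSO4 (1 mL each) mixed, then 1 mL 0.01% H2O2 added. Incubated 1 h at 37 °C in a water bath, absorbance read at 536 nm. Triplicate; IC50 (mM) by regression interpolation.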

[2] = Antioxidant activity assessed as DPPH free radical scavenging activity incubated for 30 mins in dark condition by spectrophotometric analysis; type: functional
How it was run: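 Test samples dissolved in absolute ethanol at a range of concentrations; 1 mL mixed with 1 mL 0.2 mM DPPH in ethanol, kept in the dark 30 min, absorbance read at 517 nm against an ethanol blank. L-ascorbic acid as positive control. Triplicate measurements; IC50 taken from the dose-response curve by linear regression interpolation.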

Tyrosinase = molecular target: T1, Tyrosinase (Agaricus bisporus, UniProt O42713); assay: Inhibition of mushroom tyrosinase using […] as substrate measured after 30 mins
T1 sequence (O42713 whole entry): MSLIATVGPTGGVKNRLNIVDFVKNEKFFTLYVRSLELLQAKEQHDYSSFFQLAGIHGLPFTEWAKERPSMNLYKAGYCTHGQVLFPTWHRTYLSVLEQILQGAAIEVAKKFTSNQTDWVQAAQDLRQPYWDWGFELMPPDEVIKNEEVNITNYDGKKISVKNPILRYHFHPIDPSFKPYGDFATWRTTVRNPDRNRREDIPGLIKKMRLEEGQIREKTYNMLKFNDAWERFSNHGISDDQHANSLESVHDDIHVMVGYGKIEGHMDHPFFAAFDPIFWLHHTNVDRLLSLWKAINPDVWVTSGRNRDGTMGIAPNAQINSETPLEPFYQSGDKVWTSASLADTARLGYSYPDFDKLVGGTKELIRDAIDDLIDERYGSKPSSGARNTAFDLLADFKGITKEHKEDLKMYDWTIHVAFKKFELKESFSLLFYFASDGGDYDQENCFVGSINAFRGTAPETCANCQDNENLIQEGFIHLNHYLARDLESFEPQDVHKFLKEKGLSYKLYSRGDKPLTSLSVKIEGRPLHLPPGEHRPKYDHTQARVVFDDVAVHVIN
How it was run: (§1)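 Substrate L-tyrosine (0.507 g/L stock in HCl/0.2 M phosphate buffer pH 6.8). Inhibitor stock 1 g/L in DMSO, replaced by DMSO for the reference. Mushroom tyrosinase (200 U/mL stock in 0.2 M phosphate buffer pH 6.8) added last. Incubated 37 °C for 30 min, absorbance read at 475 nm. Percent inhibition from blank-corrected absorbances; triplicate; ferulic acid as positive control.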

[3] = molecular target: T2, Tyrosinase (Agaricus bisporus) (UniProt O42713); assay: Inhibition of mushroom tyrosinase at 1 g/L using […] as substrate measured after 30 mins; how it was run: as §1
T2 sequence (whole entry): T1 sequence (O42713 whole entry)

Structure (SMILES)	IC50 [1] [µM]	IC50 [2] [µM]	IC50 (Tyrosinase) [µM]	inhibition [3]
O=C1O[C@H]([C@@H](O)CO)C(O)=C1O [ASCORBIC ACID]	1620	80.9	–	–
CCOC(=O)[C@H](C)NC(=O)/C=C/c1ccc(O)c(O)c1	214	29.7	–	–
CCOC(=O)[C@H](Cc1ccccc1)NC(=O)/C=C/c1ccc(O)c(OC)c1	–	–	< 0.18	–
CCOC(=O)[C@H](Cc1ccccc1)NC(=O)/C=C/c1ccc(O)c(O)c1	292	33.2	> 29	–
CCOC(=O)[C@@H](NC(=O)/C=C/c1ccc(O)c(O)c1)[C@@H](C)CC	411	43.5	–	–
CCOC(=O)[C@@H](NC(=O)/C=C/c1ccc(O)c(O)c1)C(C)C	348	19.6	–	–
COc1cc(/C=C/C(=O)O)ccc1OC(C)=O	–	> 500	–	Active
CCOC(=O)[C@@H](NC(=O)/C=C/c1ccc(OC(C)=O)c(OC)c1)C(C)C	–	> 500	–	Active
CCOC(=O)[C@H](CC(C)C)NC(=O)/C=C/c1ccc(O)c(OC)c1	–	56.1	–	Active
CCOC(=O)[C@H](CC(C)C)NC(=O)/C=C/c1ccc(O)c(O)c1	373	28.6	–	–
CCOC(=O)[C@H](C)NC(=O)/C=C/c1ccc(OC(C)=O)c(OC)c1	–	482	–	Active
CCOC(=O)[C@H](C)NC(=O)/C=C/c1ccc(O)c(OC)c1	–	46.4	–	Active
CCOC(=O)CNC(=O)/C=C/c1ccc(O)c(O)c1	340	18.6	–	–
O=C(O)/C=C/c1ccc(O)c(O)c1 [CAFFEIC ACID]	287	27.6	–	–
COc1cc(/C=C/C(=O)O)ccc1O [FERULATE]	–	35.7	–	Active
CCOC(=O)[C@@H](NC(=O)/C=C/c1ccc(O)c(OC)c1)C(C)C	–	59.6	–	Active
CCOC(=O)[C@H](CC(C)C)NC(=O)/C=C/c1ccc(OC(C)=O)c(OC)c1	–	> 500	–	Active

From ChEMBL document CHEMBL4396899, “Synthesis of N-hydroxycinnamoyl amide derivatives and evaluation of their anti-oxidative and anti-tyrosinase activities” (Bioorg Med Chem, 2019)
